One data set concerns Plasmodium falciparum. In words: Antiplasmodial activity against chloroquine-resistant Plasmodium falciparum FcB1 infected in human RBC assessed as [3H]-hypoxanthine incorporation after 48 hrs by liquid scintillation counting analysis. Format: functional, organism-based. In a few lines:
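FcB1 maintained in RPMI 1640 with L-glutamine, 25 mM HEPES, 10% human serum, group O RBCs, 5% CO2; synchronized by magnetic enrichment then D-sorbitol lysis. Serial dilutions in culture medium; [3H]-hypoxanthine added at 24 h, harvest at 48 h after freeze-thaw. IC50 by linear regression on linear segments of semilog inhibition curves; triplicate, three repeats.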

Data set [1] in a line: Selectivity index, ratio of CC50 for human MCF7 cells to IC50 for chloroquine-resistant Plasmodium falciparum FcB1. Format: functional.
Data set [2] is described as follows: Cytotoxicity against human MCF7 cells assessed as decrease in cell viability after 48 hrs by XTT assay. Format: cell-based. In a few lines: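 MCF-7 cells grown as for parasite culture but with 10% fetal calf serum in place of human serum; trypsinized and seeded at 2 × 10^4 cells/well, incubated overnight, then compound added at final 1, 10 and 100 […] mL1. Viability read by XTT reduction after 48 h drug contact; experiments run twice in triplicate.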
A general note: Formazan colour is commonly taken as a measure of viable cells.

The next data set concerns Plasmodium berghei. In words: In vivo antimalarial activity against Plasmodium berghei ANKA assessed as inhibition of parasitemia at 30 mg/kg/day. It counts as functional.
A short description of data set [3]: Half life in human liver microsomes. Format: ADME. Background: Liver microsomes are a subcellular fraction often used to study metabolism.

In general, IC50 refers to the concentration needed to halve the response being measured. What is called CC50 is the concentration at which the toxic effect on the cells reaches its halfway point. As for `O=C1C(c2ccccc2)=[N+]([O-])c2cc([N+](=O)[O-])c(/C=C(\Cl)c3ccccc3)cc21`, in the data set on Plasmodium falciparum (Plasmodium falciparum, FcB1), the IC50 came to 0.84 µM. Further, in data set [1], the “Ratio CC50/IC50” value stood at 70. The CC50 at 48 h in data set [2] is 59 µM.

With `Nc1ccc(C2=[N+]([O-])c3ccccc3C2=O)cc1`, in the data set with Plasmodium falciparum (Plasmodium falciparum, FcB1), the IC50 is 0.168 µM. Moreover, in data set [1], the “Ratio CC50/IC50” value came out at 77. Moreover, the CC50 at 48 h in data set [2] is 13 µM.

`COc1ccc2c(c1)[N+]([O-])=C(c1ccc(N)cc1)C2=O`: the IC50 in the data set on Plasmodium falciparum (Plasmodium falciparum, FcB1) was 0.024 µM. Moreover, the “Ratio CC50/IC50” value in data set [1] is reported as 528. Moreover, in data set [2], the CC50 at 48 h was 12.7 µM.

For the compound `COc1ccc2c(c1)C(=O)C(c1ccc(N)cc1)=[N+]2[O-].Cl`, the IC50 in the data set with Plasmodium falciparum (Plasmodium falciparum, FcB1) is below 0.003 µM. Besides, in data set [1], the “Ratio CC50/IC50” value is recorded as above 3233. Further, in data set [2], the half-maximal cytotoxic concentration (CC50) at 48 h was 9.7 µM.

As to `COc1ccc2c(c1)C(=O)C(c1ccc(N(C)C)cc1)=[N+]2[O-].Cl`, the IC50 in the data set on Plasmodium falciparum is below 0.0003 µM. In addition, the “Ratio CC50/IC50” value in data set [1] was above 112333. The CC50 at 48 h in data set [2] was 33.7 µM.

As for `COc1ccc2c(c1)C(=O)C(c1ccc(N(C)C)c(C)c1)=[N+]2[O-]`, the half-inhibitory concentration (IC50) in the data set on Plasmodium falciparum (Plasmodium falciparum, FcB1) is 0.04 µM. In addition, in data set [1], the “Ratio CC50/IC50” value stood at 885. Also, the CC50 at 48 h in data set [2] is 35.4 µM.

As for `CCCCNc1ccc(C2=[N+]([O-])c3ccc(OC)cc3C2=O)cc1`, the IC50 in the data set on Plasmodium falciparum (Plasmodium falciparum, FcB1) stood at 0.021 µM. For the same compound, the “Ratio CC50/IC50” value in data set [1] is recorded as 2057. Also, the CC50 at 48 h in data set [2] came out at 43.2 µM.

Turning to `COc1ccc2c(c1)C(=O)C(c1ccc(N3CCOCC3)cc1)=[N+]2[O-]`, the IC50 in the data set on Plasmodium falciparum (Plasmodium falciparum, FcB1) is 0.0065 µM. In addition, the “Ratio CC50/IC50” value in data set [1] is above 4538.5. The CC50 at 48 h in data set [2] was above 29.5 µM.

`COc1ccc2c(c1)C(=O)C(c1cccnc1)=[N+]2[O-]`: the IC50 with Plasmodium falciparum (Plasmodium falciparum, FcB1) came out at 0.161 µM. Moreover, the “Ratio CC50/IC50” value in data set [1] amounted to 107. Further, in data set [2], the CC50 at 48 h worked out at 17.3 µM.

Take `O=C1C(c2ccc(Cl)cc2)=[N+]([O-])c2cccnc21`: the half-maximal inhibitory concentration (IC50) with Plasmodium falciparum (Plasmodium falciparum, FcB1) is above 2.72 µM.

With `O=C1C(c2ccc(Cl)cc2)=[N+]([O-])c2cc[n+]([O-])cc21`, in the data set with Plasmodium falciparum (Plasmodium falciparum, FcB1), the IC50 was above 5.44 µM.

On to `CN(C)c1ccc(C2=[N+]([O-])c3cc(N)ccc3C2=O)cc1`, for which the IC50 in the data set on Plasmodium falciparum (Plasmodium falciparum, FcB1) was found to be 12.3 µM. Also, the “Ratio CC50/IC50” value in data set [1] turned out to be 1.8. Moreover, the cytotoxic concentration (CC50) at 48 h in data set [2] is 21.3 µM.

Turning to `Nc1ccc2c(c1)[N+]([O-])=C(c1ccc(Cl)cc1)C2=O`, the IC50 in the data set with Plasmodium falciparum (Plasmodium falciparum, FcB1) is 0.183 µM. Moreover, the “Ratio CC50/IC50” value in data set [1] turned out to be 60. The cytotoxic concentration (CC50) at 48 h in data set [2] was determined as 11 µM.

Regarding `COc1ccc(C2=[N+]([O-])c3cc(N)ccc3C2=O)cc1`, the IC50 in the data set with Plasmodium falciparum (Plasmodium falciparum, FcB1) was 1.56 µM. The “Ratio CC50/IC50” value in data set [1] is on record as above 33. Moreover, the CC50 at 48 h in data set [2] is above 37.3 µM.

On to `COc1ccc2cc(C3=[N+]([O-])c4cc(N)ccc4C3=O)ccc2c1`, for which the half-inhibitory concentration (IC50) with Plasmodium falciparum (Plasmodium falciparum, FcB1) amounted to 1.32 µM. For the same compound, the “Ratio CC50/IC50” value in data set [1] is given as 6. Further, the 50% cytotoxic concentration (CC50) at 48 h in data set [2] was determined as 7.8 µM.

As to `Nc1ccc2c(c1)[N+]([O-])=C(CCCN1C(=O)c3ccccc3C1=O)C2=O`, the IC50 with Plasmodium falciparum (Plasmodium falciparum, FcB1) was determined as 8.3 µM. Moreover, the “Ratio CC50/IC50” value in data set [1] was 0.8. In addition, in data set [2], the CC50 at 48 h stood at 6.6 µM.

In the case of `CCOC(=O)c1ccc2c(c1)[N+]([O-])=C(c1ccccc1)C2=O`, in the data set with Plasmodium falciparum (Plasmodium falciparum, FcB1), the IC50 was determined as 0.284 µM. For the same compound, the “Ratio CC50/IC50” value in data set [1] was 91.9. The CC50 at 48 h in data set [2] is 26.4 µM.

One may read the inhibition in vivo as the share of the control response that was lost under treatment. As to `COc1ccc2c(c1)C(=O)C(c1ccc(N(C)C)cc1)=[N+]2[O-]`, the IC50 in the data set on Plasmodium falciparum is below 0.003 µM. In data set [1], the “Ratio CC50/IC50” value is above 14623. Further, in the data set with Plasmodium berghei, the inhibition in vivo at 30 mg/kg/day worked out at 15.3%.

In general, half-life refers to how long it takes for the measured level to halve. High values mean slow decline, low ones rapid decline. `O=C1C(c2ccc(Cl)cc2)=[N+]([O-])c2cc3c(cc21)OCO3`: the half-life in data set [3] was below 1 min. In addition, the inhibition in vivo at 30 mg/kg/day with Plasmodium berghei turned out to be 62.1%.

On to `C[C@H]1[C@H](OC(=O)CCC(=O)O)O[C@@H]2O[C@@]3(C)CC[C@H]4[C@H](C)CC[C@@H]1[C@@]24OO3` [SODIUM ARESUNATE], for which the IC50 in the data set on Plasmodium falciparum (Plasmodium falciparum, FcB1) came out at 0.006 µM.
